The source made the active and inactive calls. No cut-off for these calls is given here.
Experiments:
Staphylococcus aureus [1] = assay: Antibacterial activity against methicillin-resistant Staphylococcus aureus isolate M1 after 16 to 20 hrs by broth microdilution method; assay type: functional
How it was run: (§1)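 CLSI broth microdilution in cation-adjusted Mueller-Hinton broth. A 4-6 h culture was diluted to about 10⁶ CFU/mL and mixed 1:1 with twofold compound dilutions (256–0.5 µg/mL before mixing) prepared from aqueous stocks. Plates were incubated at 37 °C for 16-20 h. Each concentration was tested in duplicate, and the experiment was repeated at least twice.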

Staphylococcus aureus [2] = assay: Antibacterial activity against methicillin-resistant Staphylococcus aureus isolate M2 after 16 to 20 hrs by broth microdilution method; assay type: functional; how it was run: as §1
Staphylococcus aureus [3] = assay: Antibacterial activity against Staphylococcus aureus ATCC 29213 after 16 to 20 hrs by broth microdilution method; assay type: functional; how it was run: as §1
Staphylococcus aureus [4] = assay: Antibacterial activity against methicillin-resistant Staphylococcus aureus isolate M8 after 16 to 20 hrs by broth microdilution method; assay type: functional; how it was run: as §1
Staphylococcus aureus [5] = assay: Induction of cytoplasmic membrane depolarization in Staphylococcus aureus ATCC 29213 at 20 ug/ml measured every 2 mins for 12 mins by diSC35 staining based fluorescence assay; assay type: functional, organism-based
How it was run: (§2)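 Mid-log cells (4–6 h) pelleted, washed and resuspended (~10^8 CFU/mL) in PBS for S. aureus, or in 5 mM HEPES, 5 mM glucose and 100 mM KCl (1:1:1) for E. coli. Preloaded with diSC35 (10 µM, 50 µL), 30 min for S. aureus and 40 min plus EDTA (200 µM, 50 µL) for E. coli. Baseline read 8 min (ex 622/em 670 nm), then compound added to 20 µg/mL final and read every 2 min for 12 min. Water control.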

Escherichia coli [6] = assay: Antibacterial activity against Escherichia coli ATCC 25922 after 16 to 20 hrs by broth microdilution method; assay type: functional
How it was run: (§3)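 Broth microdilution per CLSI in cation-adjusted Mueller-Hinton broth; 4-6 h cultures (~10⁸ CFU/mL) diluted to ~10⁶ CFU/mL and mixed 1:1 with twofold dilutions of water-dissolved compound (256 to 0.5 µg/mL). Incubated 16-20 h at 37 °C; MIC read visually. Each concentration run in duplicate, whole experiment repeated at least twice. MRSA, KPC and NDM-1 strains were clinical isolates.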

Escherichia coli [7] = assay: Induction of inner membrane permeabilization in Escherichia coli ATCC 25922 at 20 ug/ml measured every 2 mins for 12 mins by propidium iodide staining based fluorescence assay; assay type: functional, organism-based
How it was run: (§4)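 Mid-log cells (~10^8 CFU/mL) pre-incubated with propidium iodide (10 µM, 50 µL), 30 min for S. aureus and 40 min for E. coli. Fluorescence (ex 535/em 617 nm) read for 8 min, then compound added to 20 µg/mL final and monitored every 2 min for 12 min. Water-treated control.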

Staphylococcus aureus [8] = assay: Antibacterial activity against methicillin-resistant Staphylococcus aureus isolate M3 after 16 to 20 hrs by broth microdilution method; assay type: functional; how it was run: as §1
Enterococcus faecalis = assay: Antibacterial activity against Enterococcus faecalis after 16 to 20 hrs by broth microdilution method; assay type: functional; how it was run: as §3
Staphylococcus aureus [9] = assay: Antibacterial activity against methicillin-resistant Staphylococcus aureus isolate M10 after 16 to 20 hrs by broth microdilution method; assay type: functional; how it was run: as §1
Staphylococcus aureus [10] = assay: Antibacterial activity against methicillin-resistant Staphylococcus aureus isolate M6 after 16 to 20 hrs by broth microdilution method; assay type: functional; how it was run: as §1
Staphylococcus aureus [11] = assay: Induction of inner membrane permeabilization in Staphylococcus aureus ATCC 29213 at 20 ug/ml measured every 2 mins for 12 mins by propidium iodide staining based fluorescence assay; assay type: functional, organism-based; how it was run: as §4
Staphylococcus aureus [12] = assay: Antibacterial activity against methicillin-resistant Staphylococcus aureus isolate M7 after 16 to 20 hrs by broth microdilution method; assay type: functional; how it was run: as §1
Escherichia coli [13] = assay: Induction of outer membrane permeabilization in Escherichia coli ATCC 25922 at 20 ug/ml measured every 2 mins for 12 mins by NPN staining based fluorescence assay; assay type: functional, organism-based
How it was run: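 Mid-log E. coli (~10^8 CFU/mL) in black plates pre-incubated about 40 min with NPN (10 µM, 50 µL). Baseline read 8 min (ex 350/em 420 nm), then compound added to 20 µg/mL final and fluorescence followed every 2 min for 12 min. Water-treated control.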

Escherichia coli [14] = assay: Induction of cytoplasmic membrane depolarization in Escherichia coli ATCC 25922 at 20 ug/ml measured every 2 mins for 12 mins by diSC35 staining based fluorescence assay; assay type: functional, organism-based; how it was run: as §2
Salmonella enterica = assay: Antibacterial activity against Salmonella enterica after 16 to 20 hrs by broth microdilution method; assay type: functional; how it was run: as §3
Staphylococcus aureus [15] = assay: Antibacterial activity against methicillin-resistant Staphylococcus aureus isolate M4 after 16 to 20 hrs by broth microdilution method; assay type: functional; how it was run: as §1
Staphylococcus aureus [16] = assay: Antibacterial activity against methicillin-resistant Staphylococcus aureus isolate M9 after 16 to 20 hrs by broth microdilution method; assay type: functional; how it was run: as §1
Staphylococcus aureus [17] = assay: Antibacterial activity against methicillin-resistant Staphylococcus aureus after 16 to 20 hrs by broth microdilution method; assay type: functional; how it was run: as §1
[18] = Hemolytic activity in sheep RBC after 1 hr; assay type: ADME, cell-based, Ovis aries, Erythrocyte; details: sheep red blood cells (erythrocytes)
How it was run: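 Sheep RBCs suspended at 5% in PBS; 150 µL added to 50 µL compound dilutions (5120 to 10 µg/mL series). Incubated 1 h at 37 °C, then centrifuged; supernatant absorbance read at 540 nm. Lysis (%) = (A−A0)/(Atotal−A0)×100, with untreated 5% RBC as A0 and 0.1% Triton X-100 as total.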

Staphylococcus aureus [19] = assay: Antibacterial activity against methicillin-resistant Staphylococcus aureus isolate M5 after 16 to 20 hrs by broth microdilution method; assay type: functional; how it was run: as §1

Structure (SMILES)	MIC (Staphylococcus aureus [3])	MIC (Escherichia coli [6])	MIC (Enterococcus faecalis)	MIC (Salmonella enterica)	Activity (Staphylococcus aureus [5])	Activity (Escherichia coli [7])	Activity (Staphylococcus aureus [11])	Activity (Escherichia coli [13])	Activity (Escherichia coli [14])	HC50 at 1 h [18]	other results
CCCCCCCCCCN(CCCCCCCCCC)C(=O)[C@@H](N)CO.Cl	8 µg/mL	> 128 µg/mL	8 µg/mL	> 128 µg/mL	Active	Active	Active	Active	Active	> 1000 µg/mL	MIC (Staphylococcus aureus [1]): 16 µg/mL; MIC (Staphylococcus aureus [2]): 4 µg/mL; MIC (Staphylococcus aureus [4]): 16 µg/mL; MIC (Staphylococcus aureus [8]): 4 µg/mL; MIC (Staphylococcus aureus [9]): 16 µg/mL; MIC (Staphylococcus aureus [10]): 8 µg/mL; MIC (Staphylococcus aureus [12]): 8 µg/mL; MIC (Staphylococcus aureus [15]): 4 µg/mL; MIC (Staphylococcus aureus [16]): 16 µg/mL; MIC (Staphylococcus aureus [17]): 16 µg/mL; MIC (Staphylococcus aureus [19]): 16 µg/mL
CCN(CC)C(=O)[C@@H](N)CCCCN.Cl.Cl	> 128 µg/mL	> 128 µg/mL	> 128 µg/mL	> 128 µg/mL	Active	Active	Active	Active	Active	> 1000 µg/mL	–
CCCCN(CCCC)C(=O)[C@@H](N)CCCCN.Cl.Cl	> 128 µg/mL	> 128 µg/mL	128 µg/mL	128 µg/mL	Active	Active	Active	Active	Active	743 µg/mL	–

Compounds with a lower MIC (Escherichia coli [6]), results first:

MIC (Staphylococcus aureus [3])	MIC (Escherichia coli [6])	MIC (Enterococcus faecalis)	MIC (Salmonella enterica)	Structure (SMILES)	Activity (Staphylococcus aureus [5])	Activity (Escherichia coli [7])	Activity (Staphylococcus aureus [11])	Activity (Escherichia coli [13])	Activity (Escherichia coli [14])	HC50 at 1 h [18]	other results
64 µg/mL	64 µg/mL	64 µg/mL	64 µg/mL	CCCCCCN(CCCCCC)C(=O)[C@@H](N)CCCCN.Cl.Cl	Active	Active	Active	Active	Active	496 µg/mL	–
–	< 0.125 µg/mL	–	–	C[C@@H](O)[C@H]1C(=O)N2C(C(=O)O)=C(S[C@@H]3CN[C@H](C(=O)N(C)C)C3)[C@H](C)[C@H]12 [MEROPENEM]	–	–	–	–	–	–	–
